The values below come from ChEMBL document CHEMBL1152266, “Synthesis of 3,6-diazabicyclo[3.1.1]heptanes as novel ligands for neuronal nicotinic acetylcholine receptors” (Bioorg Med Chem Lett, 2008).

For one experiment, the species on record is Rattus norvegicus. In words: Selectivity ratio of Ki for rat alpha7 nAChR to Ki for rat alpha4beta2 nAChR.
Experiment [1] concerns the target Neuronal acetylcholine receptor; alpha4/beta2 (Rattus norvegicus, UniProt P09483+P12390). In words: Displacement of [3H]epibatidine form alpha4beta2 nAChR in rat cortex. The procedure, abridged:
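Radioligand binding in rat cortex tissue using [³H]-epibatidine to label α4β2 sites. Ki reported as the mean (% coefficient of variation) of three independent determinations.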

Experiment [2] addresses Neuronal acetylcholine receptor subunit alpha-7 (Rattus norvegicus, UniProt Q05941). The experiment is described as follows: Displacement of [3H]alpha-bungarotoxin form alpha7 nAChR in rat cortex.

Neuronal acetylcholine receptor; alpha4/beta2, sequence (P09483 whole entry): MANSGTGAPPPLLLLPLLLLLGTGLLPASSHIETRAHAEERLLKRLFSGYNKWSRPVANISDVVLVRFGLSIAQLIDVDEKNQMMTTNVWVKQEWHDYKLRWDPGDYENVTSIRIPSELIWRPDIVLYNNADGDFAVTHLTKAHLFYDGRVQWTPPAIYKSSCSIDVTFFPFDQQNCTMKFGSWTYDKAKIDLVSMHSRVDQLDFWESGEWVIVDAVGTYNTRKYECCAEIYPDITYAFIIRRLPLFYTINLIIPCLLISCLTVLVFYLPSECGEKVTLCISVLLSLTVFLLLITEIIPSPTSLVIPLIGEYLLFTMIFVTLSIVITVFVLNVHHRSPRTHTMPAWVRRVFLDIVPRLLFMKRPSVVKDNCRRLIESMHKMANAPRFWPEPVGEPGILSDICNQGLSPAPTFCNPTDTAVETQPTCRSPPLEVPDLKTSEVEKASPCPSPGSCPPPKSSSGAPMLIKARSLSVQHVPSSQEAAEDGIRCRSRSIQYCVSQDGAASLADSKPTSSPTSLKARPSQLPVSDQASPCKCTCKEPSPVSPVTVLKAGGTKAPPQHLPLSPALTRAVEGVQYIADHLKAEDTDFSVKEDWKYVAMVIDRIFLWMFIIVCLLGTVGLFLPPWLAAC
Neuronal acetylcholine receptor; alpha4/beta2, sequence (P12390 whole entry): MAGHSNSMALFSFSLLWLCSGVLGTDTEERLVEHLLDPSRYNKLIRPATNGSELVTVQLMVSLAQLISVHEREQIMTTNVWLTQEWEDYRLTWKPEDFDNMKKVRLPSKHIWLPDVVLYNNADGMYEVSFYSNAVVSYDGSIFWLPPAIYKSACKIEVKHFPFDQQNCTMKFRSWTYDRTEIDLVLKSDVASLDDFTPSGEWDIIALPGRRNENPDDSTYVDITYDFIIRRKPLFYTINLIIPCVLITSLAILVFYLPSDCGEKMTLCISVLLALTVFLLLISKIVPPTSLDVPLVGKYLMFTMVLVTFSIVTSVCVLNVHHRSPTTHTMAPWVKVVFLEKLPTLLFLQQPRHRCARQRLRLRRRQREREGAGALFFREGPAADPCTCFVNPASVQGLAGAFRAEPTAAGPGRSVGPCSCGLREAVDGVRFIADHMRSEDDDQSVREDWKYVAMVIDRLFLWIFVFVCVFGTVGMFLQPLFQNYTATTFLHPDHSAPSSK
Neuronal acetylcholine receptor subunit alpha-7, sequence (Q05941 whole entry): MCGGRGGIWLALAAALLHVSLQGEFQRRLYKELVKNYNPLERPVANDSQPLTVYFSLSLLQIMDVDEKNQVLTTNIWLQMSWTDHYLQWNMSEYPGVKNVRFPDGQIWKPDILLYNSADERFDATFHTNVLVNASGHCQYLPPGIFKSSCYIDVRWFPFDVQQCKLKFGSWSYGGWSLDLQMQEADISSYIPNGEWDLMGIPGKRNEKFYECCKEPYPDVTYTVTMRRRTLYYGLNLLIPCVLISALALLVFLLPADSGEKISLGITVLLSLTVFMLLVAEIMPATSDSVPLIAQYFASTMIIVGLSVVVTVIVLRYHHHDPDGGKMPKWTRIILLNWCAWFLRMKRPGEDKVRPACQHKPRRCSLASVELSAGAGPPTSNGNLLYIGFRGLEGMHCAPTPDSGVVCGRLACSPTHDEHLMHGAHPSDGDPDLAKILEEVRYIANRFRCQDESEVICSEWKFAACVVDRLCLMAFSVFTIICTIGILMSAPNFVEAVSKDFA

For `Clc1ccc(N2CC3CC(C2)N3)nn1`, the Ratio Ki in the experiment listed under Rattus norvegicus came out at 149. Besides, the Ki in experiment [1] is 0.168 nM; in experiment [2], 25 nM.
For the molecule `CN1C2CC1CN(c1ccc(Cl)nc1)C2`, the Ratio Ki in the experiment filed under Rattus norvegicus was 46.5. Further, the Ki was determined as 0.43 nM in experiment [1] and 20 nM in experiment [2].
In the case of `c1cncc(N2CC3CC(C2)N3)c1`, the Ratio Ki in the experiment filed under Rattus norvegicus was 24.3. The Ki in experiment [1] is 0.056 nM; in experiment [2], 1.36 nM.
On to `Brc1ccc(N2CC3CC(C2)N3)cn1`, for which, in the experiment filed under Rattus norvegicus, the Ratio Ki was 1300. Moreover, the figures for the Ki in experiment [1] and in experiment [2] were 0.039 nM and 50.5 nM, respectively.
As to `Clc1ccc(N2CC3CC(C2)N3)cn1`, the Ratio Ki in the experiment listed under Rattus norvegicus stood at 178. For the same molecule, the figures for the Ki in experiment [1] and in experiment [2] were 0.023 nM and 4.1 nM, respectively.
Consider `O=[N+]([O-])c1ccc(N2CC3CC(C2)N3)cc1`, for which, in the experiment filed under Rattus norvegicus, the Ratio Ki turned out to be 23300. The Ki in experiment [1] was 1.2 nM; in experiment [2], 28000 nM.
